# Experimental data of several laboratories.
# Lines come from different studies, so protocols differ.
# PLEKHA3: PLEKHA3 (Homo sapiens, UniProt Q9HB20)
# ADRA2C: Alpha-2C adrenergic receptor (ADRA2C, Homo sapiens, UniProt P18825)
# Fibroblast growth factor 14: Fibroblast growth factor 14 (Homo sapiens, UniProt Q92915)
SMILES,target,read-out,mode,method,quantity,value
CCOc1ccc(C(=O)CC(SCc2ccc(F)cc2)C(=O)O)cc1 (stereo not drawn),PLEKHA3,ligand displacement,,FP,Ki,13800 nM
COc1nc(-c2cccc(-c3ccccc3)c2C)ccc1CNCCNC(=O)CCCCCCCCCCC(=O)N1CCN(CCNC(=O)c2cc3c(=O)n4cccc(C)c4nc3n(CCc3cccs3)c2=N)CC1,"Programmed cell death 1 ligand 1 (Cd274, Mus musculus, UniProt Q9EP73)",binding,,BLI,Kd,625 nM
CCOc1ccc(C(=O)CC(SCc2ccc(Cl)cc2)C(=O)OC)cc1 (stereo not drawn),PLEKHA3,ligand displacement,,FP,Ki,17300 nM
Cc1cc(Oc2ncccc2CN2CCN(Cc3ccc(F)cc3)CC2)ccc1-c1c(C)c(=O)[nH]c(=O)n1C,ADRA2C,ligand displacement,,radioligand,Ki,206 nM
O=c1cc(-c2ccc([N+](=O)[O-])cc2)[nH]c2c(-c3ccc(Cl)cc3)c(Cc3ccccc3)nn12,Fibroblast growth factor 14,binding,,SPR,Kd,940 nM
COc1ccc(C(=O)CC(SCc2ccc(Cl)cc2)C(=O)O)cc1 (stereo not drawn),PLEKHA3,ligand displacement,,FP,Ki,13200 nM
CCOC(=O)c1cccc(NC(=O)Cn2cc(CO)c3ccccc32)c1,Fibroblast growth factor 14,binding,,SPR,Kd,293 nM
Cc1cc(Oc2ncccc2CN2CCN(c3ccccc3C#N)CC2)ccc1-c1c(C)c(=O)[nH]c(=O)n1C,ADRA2C,ligand displacement,,radioligand,Ki,56.3 nM
CCOc1ccc(-c2cc(C(=O)O)c(-c3ccc(Cl)cc3)o2)cc1,PLEKHA3,ligand displacement,,FP,Ki,550 nM
Cc1cc(Oc2ncccc2CN2CCN(c3cccc4ccccc34)CC2)ccc1-c1c(C)c(=O)[nH]c(=O)n1C,ADRA2C,ligand displacement,,radioligand,Ki,14.3 nM
CC(=O)Nc1ccc(S(=O)(=O)N2CCN(CC(O)COc3ccc4ccccc4c3)CC2)cc1 (stereo not drawn),Fibroblast growth factor 14,binding,,SPR,Kd,8530 nM
Cc1cc(Oc2ncccc2CN2CCN(c3ccccc3)CC2)ccc1-c1c(C)c(=O)[nH]c(=O)n1C,ADRA2C,ligand displacement,,radioligand,Ki,11.5 nM
CCOc1ccc(C(=O)CC(SCc2ccc(Br)cc2)C(=O)O)cc1 (stereo not drawn),PLEKHA3,ligand displacement,,FP,Ki,18600 nM
c1ccc(-c2n[nH]cc2-c2ccncc2)nc1,"Mitogen-activated protein kinase 14 (MAPK14, Homo sapiens, UniProt Q16539)",enzyme activity,inhibitor,ADP detection,IC50,4500 nM
Cc1cc(Oc2ncccc2CN2CCN(c3cccc(F)c3)CC2)ccc1-c1c(C)c(=O)[nH]c(=O)n1C,ADRA2C,ligand displacement,,radioligand,Ki,20 nM
